{"source": "paper PMC3329623", "about": "(The Biochemical journal, 2009)", "key": {"[1]": {"molecular_target": "zfα5(huW1-4)β1-1 blade swap integrin (human | zebrafish) (UniProt P08648)", "assay": "ELISA"}, "[2]": {"molecular_target": "zfα5(SWAA)β1-1 loop swap integrin (D3-A3 loop RGRK to SWAA) (zebrafish)", "assay": "ELISA"}, "[3]": {"molecular_target": "zebrafish α5β1-1-Fc recombinant soluble integrin (zebrafish)", "assay": "ELISA"}, "[4]": {"molecular_target": "zfα5β1-1(L206A) (zebrafish)", "assay": "ELISA"}, "[5]": {"molecular_target": "triple loop swap zfα5β1-1 integrin (KEDTPH to EKEPL, RGRK to SWAA and RKEIRF to ASSIY) (zebrafish)", "assay": "ELISA"}, "[6]": {"molecular_target": "zfα5β1-1(Y204A) (zebrafish)", "assay": "ELISA"}, "[7]": {"molecular_target": "zfα5(ASSIY)β1-1 loop swap integrin (D4-A4 loop RKEIRF to ASSIY) (zebrafish)", "assay": "ELISA"}, "[8]": {"molecular_target": "zfα5(EPEK)β1-1 loop swap integrin (B2-C2 loop KEDTPH to EKEPL) (zebrafish)", "assay": "ELISA"}, "[9]": {"molecular_target": "zfα5β1-1(D225A) (zebrafish)", "assay": "ELISA"}, "[10]": {"test_system": "zfα5β1-1, zfα5β1-2 and zfα5huβ1", "assay": "inhibition of 70K binding to zebrafish α5 integrins", "conditions": "specificity control / antagonist test; 1 mM Mn2+", "in_short": "(§1)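 Receptors were Fc-fused α5β1 headpiece integrins expressed transiently in CHO-L761h cells and captured from supernatant on goat anti-human Fc. Binding of the biotinylated fibronectin fragment (2–3 nM) was run with 1 mM Mn2+ at room temperature. Peptide inhibitor was tested at 0.1–100 μg/ml and small-molecule inhibitor at 0.1–300 nM, both serially diluted. BSA-well background was subtracted; four replicate wells; at least three experiments.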"}, "[11]": {"test_system": "huα5β1-1, huα5β1-2 and huα5huβ1", "assay": "inhibition of 50K binding to human α5 integrins", "set-up": "species or system human α5 / zebrafish or human β1", "conditions": "1 mM Mn2+", "in_short": "as §1"}, "α5β1": {"test_system": "α5β1", "conditions": "cited from earlier work; for affinity for α5β1: phage display peptides"}, "huα5β1-1 [12]": {"test_system": "huα5β1-1", "assay": "inhibition of 50K binding to huα5β1-1", "set-up": "species or system human α5 / zebrafish β1-1", "conditions": "control experiments"}, "zfα5(SGAA)β1-1": {"molecular_target": "zfα5(SGAA)β1-1 (Danio rerio, UniProt A0ACM8Q6M2+Q3YAA1, R184S/R186A/K187A/S520N)", "assay_type": "biochemical", "conditions": "read-out: apparent KI values for JSM6427 (Figure 6 legend); SD, n = 3", "in_short": "(§2)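 Fc-fused soluble integrin (full α5 ectodomain plus β1 headpiece: PSI, hybrid, βI) from CHO-L761h supernatants 6 days after transient co-transfection, captured on anti-human Fc. Biotinylated fibronectin fragment (E. coli-made human 3Fn6-10 or FLAG-purified zebrafish 70K from 293-EBNA cells) at 2–3 nM, 1 mM Mn2+, room temperature. Inhibitor 0.1–300 nM, serially diluted. Four replicate wells, BSA background subtracted. Curves fitted by simulated annealing. KI = IC50/(1+[ligand]/KD).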"}, "zfα5(SWAA)β1-1 [13]": {"molecular_target": "T1, zfα5(SWAA)β1-1 (Danio rerio, UniProt A0ACM8Q6M2+Q3YAA1, R184S/G185W/R186A/K187A/S520N)", "assay_type": "biochemical", "conditions": "read-out: apparent KI values for JSM6427 (Figure 6 legend); SD, n = 3", "in_short": "as §2"}, "huα5β1-1 [14]": {"molecular_target": "huα5β1-1 (UniProt P08648+Q3YAA1)", "assay": "Solid-phase inhibition of biotinylated 50K human fibronectin fragment", "assay_type": "biochemical", "conditions": "read-out: Apparent KI values (nM), JSM6427, 50K; SD, n = 3", "in_short": "as §2"}, "Triple swap": {"molecular_target": "Triple swap (Danio rerio, UniProt A0ACM8Q6M2+Q3YAA1, K151E/E152K/D153E/DEL154/H156L/R184S/G185W/R186A/K187A/R250A/K251S/E252S/DEL254/F255Y/S520N)", "assay": "Solid-phase inhibition of biotinylated 70K zebrafish fibronectin-1 fragment", "assay_type": "biochemical", "conditions": "read-out: Apparent KI values (nM), JSM6427, 70K; SD, n = 3", "in_short": "as §2"}, "zfα5(SWAA)β1-1 [15]": {"molecular_target": "T1, zfα5(SWAA)β1-1", "assay": "Solid-phase inhibition of biotinylated 70K zebrafish fibronectin-1 fragment", "assay_type": "biochemical", "conditions": "read-out: Apparent KI values (nM), JSM6427, 70K; SD, n = 3", "in_short": "as §2"}, "[16]": {"test_system": "human α5 with Ile-210 (equivalent of Leu-206) mutated to alanine", "conditions": "cited from earlier work"}, "[17]": {"test_system": "human α5 with Tyr-208 (equivalent of Tyr-204) mutated to alanine", "conditions": "cited from earlier work"}, "[18]": {"molecular_target": "zfα5(SWAA)β1-1 loop swap integrin (D3-A3 loop RGRK to SWAA) (zebrafish)", "assay": "ELISA", "remark": "listed apart in the source"}, "[19]": {"molecular_target": "triple loop swap zfα5β1-1 integrin (KEDTPH to EKEPL, RGRK to SWAA and RKEIRF to ASSIY) (zebrafish)", "assay": "ELISA", "remark": "listed apart in the source"}, "[20]": {"molecular_target": "zfα5(huW1-4)β1-1 blade swap integrin (human | zebrafish) (UniProt P08648)", "assay": "ELISA", "remark": "listed apart in the source"}, "[21]": {"molecular_target": "human α5 / zebrafish β1-1-Fc recombinant soluble integrin (human | zebrafish, UniProt P08648;Q3YAA1)", "assay": "ELISA"}}, "note": "Where two headings read alike, the source gives them in different places. Bridge positions count the residues as written; N and C are the ends. Ends that are not written are not given here."}
{"molecule": "50 kDa cell binding domain of human fibronectin (3Fn6-10) (domain or fragment)", "values": [{"measurement": "Kd", "setting": "[1]", "result": 1.3, "unit": "nM"}]}
{"molecule": "70 kDa cell binding fragment of zebrafish fibronectin-1 (3Fn6-10 including the EIIIB domain) (domain or fragment)", "values": [{"measurement": "Kd", "setting": "[2]", "result": 1.7, "unit": "nM"}, {"measurement": "fold higher affinity than for zfα5β1-2", "setting": "[3]", "result": 3, "unit": "fold"}, {"measurement": "Kd", "setting": "[4]", "result": 106, "unit": "nM"}, {"measurement": "Kd", "setting": "[5]", "result": 5.8, "unit": "nM"}, {"measurement": "Kd", "setting": "[6]", "result": 79, "unit": "nM"}, {"measurement": "Kd", "setting": "[7]", "result": 8.3, "unit": "nM"}, {"measurement": "Kd", "setting": "[8]", "result": 4.6, "unit": "nM"}, {"measurement": "Kd", "setting": "[1]", "result": 14, "unit": "nM"}, {"measurement": "Kd", "setting": "[9]", "result": 42, "unit": "nM"}]}
{"molecule": "O=C(O)CN(CCN(CC(=O)O)CC(=O)O)CC(=O)O", "note": "[EDTA]", "values": [{"measurement": "inhibition of 70K binding to zebrafish α5 integrins", "setting": "[10]", "result": "could be inhibited"}, {"measurement": "inhibition of 50K binding to human α5 integrins", "setting": "[11]", "result": "fully inhibited"}]}
{"molecule": "CRGDGFC (disulfide 1-7 (inferred)) [CRGDGFC]", "values": [{"measurement": "affinity for α5β1", "setting": "α5β1", "result": "high affinity"}]}
{"molecule": "CRGDGWC (disulfide 1-7 (inferred)) [CRGDGWC]", "values": [{"measurement": "affinity for α5β1", "setting": "α5β1", "result": "high affinity"}]}
{"molecule": "GACRRETADACGA (disulfide 3-11 (inferred))", "values": [{"measurement": "inhibition of 50K binding to huα5β1-1", "setting": "huα5β1-1 [12]", "result": "ineffective"}]}
{"molecule": "GCRGDSPCG (disulfide 2-8 (inferred)) [cyclic RGD peptide]", "values": [{"measurement": "inhibition of 70K binding to zebrafish α5 integrins", "setting": "[10]", "result": "could be inhibited"}, {"measurement": "inhibition of 50K binding to human α5 integrins", "setting": "[11]", "result": "fully inhibited"}]}
{"molecule": "JSM6427", "values": [{"measurement": "Ki", "setting": "zfα5(SGAA)β1-1", "result": 25, "unit": "nM"}, {"measurement": "Ki", "setting": "zfα5(SWAA)β1-1 [13]", "result": 4.2, "unit": "nM"}, {"measurement": "Ki", "setting": "huα5β1-1 [14]", "result": "0.65 ± 0.15", "unit": "nM"}, {"measurement": "Ki", "setting": "Triple swap", "result": "1.21 ± 0.04", "unit": "nM"}, {"measurement": "Ki", "setting": "zfα5(SWAA)β1-1 [15]", "result": "7.2 ± 2.4", "unit": "nM"}]}
{"molecule": "RGDGW", "values": [{"measurement": "specificity/selectivity for human α5β1", "setting": "α5β1; Trp-157 in the D3-A3 loop involved", "result": "human α5β1-specific and α5β1-selective"}]}
{"molecule": "fibronectin", "values": [{"measurement": "reduction of affinity of fibronectin binding, human α5 Ile mutated to alanine", "setting": "[16]", "result": 200, "unit": "fold"}, {"measurement": "reduction of affinity of fibronectin binding, human α5 Tyr mutated to alanine", "setting": "[17]", "result": 5, "unit": "fold"}]}
{"molecule": "GACRRETAWACGA (disulfide 3-11 (inferred))", "note": "[cyclic peptide …]", "values": [{"measurement": "Ki", "setting": "[18]", "result": 126, "unit": "nM"}, {"measurement": "Ki", "setting": "[19]", "result": 76, "unit": "nM"}, {"measurement": "Ki", "setting": "[20]", "result": 31, "unit": "nM"}]}
{"molecule": "GACRRETAWACGA (disulfide 3-11 (inferred))", "note": "[cyclic peptide GACRRETAWACGA]", "values": [{"measurement": "Ki", "setting": "[21]", "result": 47, "unit": "nM"}]}
